Shown are actives, neighbours in structure and some others; about 1% of the full set was active somewhere.
NALP3 yeast inh: NALP3 inhibition in yeast. Yeast reconstituted NLRP3/ASC/caspase-1, beta-gal luminescence, 24 h. inhibition, % at 10 µM. 330,000 compounds, 0.39% hits. AID 2825;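 active = inhibition of 50% or more; inactive = inhibition below 50%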;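 note: plate controls were induced DMSO wells for no effect and uninduced yeast grown without galactose for full effect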
NALP1 inh: NALP1 inhibition; S. cerevisiae NALP1/ASC/caspase-1 growth, X-gal OD620, 72 h; inhibition, % at 10 µM; 280,000 compounds, 0.61% hits; AID 2071; in the data active = inhibition mostly above about 24%, no sharp cut-off; inactive = mostly below about 32%
T cell modulator: T cell immune modulation candidate. 2C CD8+ T cell-vesicle binding, flow cytometry; active compounds read low. response (vesicle binding), % at 7 µM. 330,000 compounds, 0.068% hits. AID 2052;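 active = response, share of CD8 T cells binding vesicles, and their 90th percentile fluorescence all below set limits, cut at about 80% in these data, passing the limit was not always enough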;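 note: values below 100% mean blocked vesicle binding to the CD8+ T cells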
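Test system: purified 2C TCR transgenic mouse naive CD8+ T cells. Probe or stimulus: QL9-peptide-loaded Drosophila micro-vesicles bearing Ld, ICAM-1 and B7-1. Incubation: binding step 1.5 h, 37 °C, antibody labelling 20 min, ice. Measured by: flow cytometry of vesicle-bound cells.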
Bfl-1 A1 inh: inhibitors of the anti-apoptotic protein A1, read as caspase activation | MEF A1-2A-BIM cells, Caspase-Glo 3/7 luminescence, 3 h; percent of clofoctol response, vehicle zero | caspase activation, % (test concentration not listed) | 330,000 compounds, 0.066% hits | AID 2462;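 active = over half of replicate activation scores above 10%, or exactly half above 10 with the replicate mean above 10; inconclusive = replicate mean below 10 yet half the replicates above 10; inactive = over half of replicates below 10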
NALP3 confirm: confirmation of NALP3 inhibitors in yeast | inhibition, % at 10 µM | 1,300 compounds, 81% hits | shares compounds with NALP3 yeast inh | yeast expressing human NALP3, luminescence; in the data active = inhibition above about 48%
Casp1-ASC yeast: caspase-1-ASC yeast counter-screen hit | yeast expressing Caspase-1-ASC, luminescence counter screen | shares compounds with NALP3 yeast inh | AID 488784 | 1,000 compounds, 66% hits | inhibition, % at 10 µM
NALP3 yeast rt: retest-confirmed inhibitor of NALP3 in yeast; shares compounds with NALP3 yeast inh; yeast expressing human NALP3, luminescence read-out; inhibition, % at 10 µM; 1,000 compounds, 53% hits
* marks the source's active call; other numbers are inactive results; i = inactive; ? = inconclusive; / = no result given. Cut-off read from the data, not from the text of the source, unless noted: active = inhibition above about 50%; inactive = the rest.

SMILES | NALP3 yeast inh | NALP1 inh | T cell modulator | Bfl-1 A1 inh | NALP3 confirm | Casp1-ASC yeast | NALP3 yeast rt
CC(Oc1cccc(Cl)c1)C(=O)Nc1nc(-c2ccccn2)cs1 (stereo not given) | 50.0* | / | 158.1 | 0.2 | 64.2* | 74.3* | 61.1*
Cc1ccc(CCC(=O)Nc2ccc(C#N)cc2)o1 | 12.9 | 19.2 | 612.8 | 2.1 | / | / | /
CCCOC(=O)c1ccc(NC(=O)Cc2cccs2)cc1 | 46.5 | 20.4 | 258.3 | -1.4 | / | / | /
Cc1ccc(S(=O)(=O)NC(CC(C)C)C(=O)N2CCN(C/C=C/c3ccccc3)CC2)cc1 (stereo not given) | 5.9 | / | 525.8 | -0.3 | / | / | /
CNC(=O)c1nnsc1S(=O)(=O)c1ccc(Cl)cc1 | 59.5* | 89.7* | / | / | 66.7* | 65.1* | 46.7
COc1ccc(-n2cc(-c3ccccc3)c3c(=O)[nH]cnc32)cc1 | -104.5 | 15.3 | 269.6 | 0.4 | -16.6 | / | /
COc1ccccc1OCC(=O)NCCNC(=O)COc1ccccc1OC | -2.7 | 1.1 | 597.1 | 0.7 | / | / | /
Cc1ccccc1NC(=O)c1ccc(Nc2c([N+](=O)[O-])cc([N+](=O)[O-])c3ccccc23)cc1 | 55.9* | -3.6 | 241.2 | 0.1 | -9.4 | / | /
CN1CCN(C(c2ccc(Br)cc2)c2cc(Cl)c3cccnc3c2O)CC1 (stereo not given) | 57.3* | -1.7 | 323.1 | -0.4 | 37.2 | / | /
COc1cc(C(=O)ON=C2C3CC4CC(C3)CC2C4)cc(OC)c1OC | 59.3* | 17.6 | 306.0 | -0.7 | 92.4* | 40.1 | 26.1
CCCCn1c(N)c(N(CCC(C)C)C(=O)C2CC(=O)N(CCc3ccc(OC)c(OC)c3)C2)c(=O)[nH]c1=O (stereo not given) | 21.0 | / | 183.0 | 1.3 | / | / | /
CC(NC(=O)CN(Cc1ccccc1)S(=O)(=O)c1ccccc1)c1cccnc1 (stereo not given) | 0.8 | / | i | 0.1 | / | / | /
COC(=O)c1ccc(Oc2ccc(S(=O)(=O)N3CCCCC3)cc2N)cc1 | 88.3* | 56.1* | 152.0 | -1.0 | 93.7* | 93.0* | 87.5*
CCc1sc(C(=O)Nc2nccs2)cc1C | 53.1* | 11.6 | 219.4 | -9.4 | 72.2* | 81.3* | 69.9*
Cc1ccccc1OCCCC(=O)Nc1nccs1 | 12.6 | -5.7 | 708.3 | -0.4 | / | / | /
COc1ccc(S(=O)(=O)Nc2c(C)cc(C)cc2C)c2cccnc12 | -1.1 | 12.3 | 366.5 | 0.4 | / | / | /
CC(=O)N1c2ccc(S(=O)(=O)NCCC(=O)Nc3ccc(F)cc3)cc2CC1C (stereo not given) | 3.7 | 5.1 | 444.1 | 0.3 | / | / | /
CCc1ccn2cc(-c3cc(-c4ccccc4)no3)nc2c1 | 81.1* | -3.0 | 481.2 | -7.7 | 81.2* | 42.5 | 43.6
N#C/C(=C\c1ccc(O)cc1)c1nc2ccccc2o1 | 71.0* | -5.0 | 524.2 | -5.5 | 77.2* | 84.9* | 80.0*
CN(Cc1cccnc1)C(=O)c1cc(COc2ccc3c(c2)CCCC3)on1 | 41.9 | 9.0 | 206.2 | -4.1 | / | / | /
CC(=O)Oc1ccc2occ(C(=O)c3cccs3)c2c1 | 75.2* | -14.1 | 331.0 | -6.0 | 87.5* | 80.8* | 77.2*
CCOc1ccccc1NC(=O)Cc1coc2ccc(C)cc12 | 63.1* | 5.8 | 119.3 | -0.1 | 75.5* | 65.3* | 54.8*
FC(F)(F)c1cccc(N2CCc3cn[nH]c32)c1 | 97.0* | / | 170.4 | -0.3 | 99.2* | 98.8* | 97.4*
Oc1ccc(Oc2ccc(Oc3ccc(O)cc3)cc2)cc1 | 79.3* | 37.8* | 189.1 | 1.5 | 83.3* | 92.6* | 84.5*
Cc1nc(NC(=O)CCc2ccccc2)sc1C | 29.1 | 19.4 | 480.3 | -0.1 | / | / | /
CSCc1ccc(C(=O)NCC(c2cccs2)N2CCOCC2)cc1 (stereo not given) | 10.9 | / | 346.8 | 1.4 | / | / | /
S=C1SCN(Cc2cccnc2)CN1Cc1cccnc1 | 56.8* | 69.3* | 722.5 | 0.0 | 58.2* | 44.2 | 37.4
